Active and inactive are the calls of the source. No cut-off for these calls is given here.
Columns and labels:
MCF7 = assay: Antiproliferative activity against human MCF7 cells expressing c-MET assessed as reduction in cell viability incubated for 72 hrs by MTT assay; type: functional, cell-based; details: MCF7, 72 h
Procedure, shortened: (§1)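 Cells plated at 1×10⁴/well (6 wells/group) in RPMI-1640 with 10% FBS and left to adhere overnight. They were then switched to serum-free RPMI-1640 with 40 ng/mL HGF as mitogen plus at least four compound concentrations, or DMSO vehicle (final ≤0.1%), for 72 h, refed every other day. MTT (1 mg/mL) was added for 4 h, formazan dissolved in DMSO, and A570 read. Cell number came from a standard curve, survival was expressed versus DMSO, and IC50 was fitted by nonlinear regression.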

[1] = Antiproliferative activity against human MCF7-DOX cells expressing c-MET assessed as reduction in cell viability incubated for 72 hrs by MTT assay; type: functional, cell-based
Procedure, shortened: (§2)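 MTT proliferation. Cells in exponential growth were seeded at 1×10⁴/well (6 wells/group) in RPMI-1640 with 10% FBS and left to adhere overnight. They were then switched to serum-free RPMI-1640 with 40 ng/mL HGF as mitogen plus test doses (at least four concentrations) or DMSO vehicle (≤0.1% final), refreshed every other day. After 72 h, 1 mg/mL MTT was added for 4 h, DMSO solubilized, A570 read. Cell number came from a standard curve, and IC50 was fitted by nonlinear regression of log concentration versus % survival.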

BT-474 = assay: Antiproliferative activity against human BT-474 cells expressing c-MET assessed as reduction in cell viability incubated for 72 hrs by MTT assay; type: functional, cell-based; details: BT-474, 72 h; procedure, shortened: as §1
SK-BR-3 = assay: Antiproliferative activity against human SK-BR-3 cells expressing c-MET assessed as reduction in cell viability incubated for 72 hrs by MTT assay; type: functional, cell-based; details: SK-BR-3, 72 h; procedure, shortened: as §1
MDA-MB-231 [2] = assay: Antiproliferative activity against human MDA-MB-231 cells expressing c-MET assessed as reduction in cell viability incubated for 72 hrs by MTT assay; type: functional, cell-based; details: MDA-MB-231, 72 h; procedure, shortened: as §2
MDA-MB-468 = assay: Antiproliferative activity against human MDA-MB-468 cells expressing c-MET assessed as reduction in cell viability incubated for 72 hrs by MTT assay; type: functional, cell-based; details: MDA-MB-468, 72 h; procedure, shortened: as §1
[3] = Cytotoxicity against human MCF-10A cells assessed as cell viability at 20 uM incubated for 72 hrs by MTT assay; type: cell-based; details: read-out: Activity
[4] = target: T1, Hepatocyte growth factor receptor (Homo sapiens, UniProt P08581); assay: Inhibition of recombinant human His-tagged c-MET expressed in baculovirus expression system assessed as reduction in c-MET phosphorylation at 5 uM using Tyr6 as substrate incubated for 1 hr by Z'-lyte assay relative to control
T1 sequence (P08581 whole entry): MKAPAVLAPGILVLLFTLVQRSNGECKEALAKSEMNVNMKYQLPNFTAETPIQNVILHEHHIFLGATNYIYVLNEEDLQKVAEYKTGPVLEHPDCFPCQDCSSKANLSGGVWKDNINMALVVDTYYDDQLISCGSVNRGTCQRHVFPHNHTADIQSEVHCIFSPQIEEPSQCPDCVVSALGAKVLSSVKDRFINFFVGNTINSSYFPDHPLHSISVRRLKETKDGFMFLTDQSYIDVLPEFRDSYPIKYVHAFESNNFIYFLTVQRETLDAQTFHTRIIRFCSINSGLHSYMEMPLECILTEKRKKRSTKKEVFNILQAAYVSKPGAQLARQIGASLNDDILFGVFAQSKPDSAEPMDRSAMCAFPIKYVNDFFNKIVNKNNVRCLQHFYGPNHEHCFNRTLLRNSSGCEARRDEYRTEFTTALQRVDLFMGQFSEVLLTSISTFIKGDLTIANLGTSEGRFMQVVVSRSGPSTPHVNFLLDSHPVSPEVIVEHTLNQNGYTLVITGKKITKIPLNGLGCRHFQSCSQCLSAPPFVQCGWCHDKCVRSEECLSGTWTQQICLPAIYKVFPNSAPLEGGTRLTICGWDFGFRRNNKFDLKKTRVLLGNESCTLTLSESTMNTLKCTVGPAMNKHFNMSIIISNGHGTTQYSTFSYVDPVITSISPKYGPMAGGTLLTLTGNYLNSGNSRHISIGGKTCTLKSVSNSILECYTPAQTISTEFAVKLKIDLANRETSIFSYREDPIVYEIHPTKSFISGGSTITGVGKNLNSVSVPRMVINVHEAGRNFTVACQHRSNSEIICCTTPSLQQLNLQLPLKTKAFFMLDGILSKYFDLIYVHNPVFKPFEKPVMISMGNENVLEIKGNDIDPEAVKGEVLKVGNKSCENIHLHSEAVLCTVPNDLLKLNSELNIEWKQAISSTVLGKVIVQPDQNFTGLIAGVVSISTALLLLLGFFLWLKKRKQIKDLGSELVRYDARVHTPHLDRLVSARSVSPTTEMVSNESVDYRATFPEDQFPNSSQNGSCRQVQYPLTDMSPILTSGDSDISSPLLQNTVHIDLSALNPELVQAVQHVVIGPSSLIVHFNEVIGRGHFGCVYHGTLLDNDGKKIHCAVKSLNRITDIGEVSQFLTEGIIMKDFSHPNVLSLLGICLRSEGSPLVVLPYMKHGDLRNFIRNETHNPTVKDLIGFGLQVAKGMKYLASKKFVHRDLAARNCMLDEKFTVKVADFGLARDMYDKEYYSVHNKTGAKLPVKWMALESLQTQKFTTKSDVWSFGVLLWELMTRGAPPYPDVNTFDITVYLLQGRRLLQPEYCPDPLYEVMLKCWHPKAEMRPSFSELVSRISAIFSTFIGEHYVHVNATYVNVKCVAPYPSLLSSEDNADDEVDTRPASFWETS
Procedure, shortened: (§3)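 Cell-free Z′-LYTE Tyr6 assay with recombinant human wild-type or M1250T mutant c-Met kinase at 2500 ng/mL, plus 200 μM ATP, 4 μM Tyr6 peptide and inhibitor. Reaction ran 1 h at room temperature, followed by protease development for 1 h. Readout was the 445/520 nm emission ratio. IC50 from nonlinear regression of log concentration vs % phosphorylation; n=3/dose.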

[5] = target: T1, Hepatocyte growth factor receptor; assay: Inhibition of recombinant human His-tagged c-MET expressed in baculovirus expression system assessed as reduction in c-MET phosphorylation at 10 uM using Tyr6 as substrate incubated for 1 hr by Z'-lyte assay relative to control; procedure, shortened: as §3
MDA-MB-231 [6] = assay: Antiinvasive activity against human MDA-MB-231 cells assessed as reduction in HGF-mediate cell invasion at 15 uM incubated for 24 hrs by fluorescence based assay relative to control; type: functional; set-up: scale not given: the % may be the effect or the level left
Procedure, shortened: (§4)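 Cells starved 16 h in serum-free RPMI-1640, then 25,000 cells placed in rehydrated basement-membrane inserts. The bottom wells held 5% serum medium with test compound or DMSO vehicle, and invasion was induced with 40 ng/mL HGF. After 24 h at 37 °C, invaded cells were stained with calcein AM and read at ex 485/em 520 nm. Cell number came from a standard curve; triplicates.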

MDA-MB-231 [7] = assay: Antiinvasive activity against human MDA-MB-231 cells assessed as reduction in HGF-mediate cell invasion at 30 uM incubated for 24 hrs by fluorescence based assay relative to control; type: functional; set-up: scale not given: the % may be the effect or the level left; procedure, shortened: as §4
A549 = assay: Cytotoxicity against human A549 cells assessed as reduction in cell viability incubated for 72 hrs by MTT assay; type: functional, cell-based; details: A549, 72 h
HL-60 = assay: Cytotoxicity against human HL-60 cells assessed as reduction in cell viability incubated for 72 hrs by MTT assay; type: functional, cell-based; details: HL-60, 72 h
T47D = assay: Antiproliferative activity against human T47D cells assessed as reduction in cell viability incubated for 72 hrs by MTT assay; type: functional, cell-based
Procedure, shortened: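 Cells plated at 1×10⁴/well in RPMI-1640 with 10% FBS and left to adhere overnight. They were then fed serum-free RPMI-1640 containing 40 ng/mL HGF and at least four compound concentrations, 6 wells/group, for 72 h, with medium renewed every other day. MTT 1 mg/mL for 4 h, formazan dissolved in DMSO, A570. Cell number came from a standard curve; IC50 from nonlinear regression of log concentration vs % survival relative to DMSO.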

[8] = Cytotoxicity against human MCF-10A cells assessed as cell viability at 5 uM incubated for 72 hrs by MTT assay; type: cell-based; details: read-out: Activity
[9] = Cytotoxicity against human MCF-10A cells assessed as cell viability at 10 uM incubated for 72 hrs by MTT assay; type: cell-based; details: read-out: Activity
[10] = Cytotoxicity against human MCF-10A cells assessed as cell viability at 30 uM incubated for 72 hrs by MTT assay; type: cell-based; details: read-out: Activity
MDA-MB-231 [11] = assay: Cytotoxicity against human MDA-MB-231 cells assessed as reduction in cell viability at 25 uM incubated for 24 hrs by LDH assay relative to control; type: functional
Procedure, shortened: (§5)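 MDA-MB-231 cells seeded at 3×10⁴/well and allowed to attach, then treated in triplicate in 5% serum medium for 24 h at 37 °C. Triton X-100 gave maximum release, and […]. Supernatant was reacted with NAD⁺, lactate, INT and diaphorase for 30 min at room temperature, then read at A490. % cytotoxicity was computed relative to spontaneous and maximum release.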

MDA-MB-231 [12] = assay: Cytotoxicity against human MDA-MB-231 cells assessed as reduction in cell viability at 50 uM incubated for 24 hrs by LDH assay relative to control; type: functional; procedure, shortened: as §5
[13] = target: T1, Hepatocyte growth factor receptor; assay: Inhibition of recombinant human His-tagged c-MET expressed in baculovirus expression system assessed as reduction in c-MET phosphorylation using Tyr6 as substrate incubated for 1 hr by Z'-lyte assay; procedure, shortened: as §3
[14] = target: Hepatocyte growth factor receptor (Homo sapiens, UniProt P08581, M1250T); assay: Inhibition of recombinant human His-tagged c-MET M1250T mutant expressed in baculovirus expression system assessed as reduction in c-MET phosphorylation using Tyr6 as substrate incubated for 1 hr by Z'-lyte assay
Chain of Hepatocyte growth factor receptor (Homo sapiens, UniProt P08581, M1250T) (P08581 whole entry M1250T): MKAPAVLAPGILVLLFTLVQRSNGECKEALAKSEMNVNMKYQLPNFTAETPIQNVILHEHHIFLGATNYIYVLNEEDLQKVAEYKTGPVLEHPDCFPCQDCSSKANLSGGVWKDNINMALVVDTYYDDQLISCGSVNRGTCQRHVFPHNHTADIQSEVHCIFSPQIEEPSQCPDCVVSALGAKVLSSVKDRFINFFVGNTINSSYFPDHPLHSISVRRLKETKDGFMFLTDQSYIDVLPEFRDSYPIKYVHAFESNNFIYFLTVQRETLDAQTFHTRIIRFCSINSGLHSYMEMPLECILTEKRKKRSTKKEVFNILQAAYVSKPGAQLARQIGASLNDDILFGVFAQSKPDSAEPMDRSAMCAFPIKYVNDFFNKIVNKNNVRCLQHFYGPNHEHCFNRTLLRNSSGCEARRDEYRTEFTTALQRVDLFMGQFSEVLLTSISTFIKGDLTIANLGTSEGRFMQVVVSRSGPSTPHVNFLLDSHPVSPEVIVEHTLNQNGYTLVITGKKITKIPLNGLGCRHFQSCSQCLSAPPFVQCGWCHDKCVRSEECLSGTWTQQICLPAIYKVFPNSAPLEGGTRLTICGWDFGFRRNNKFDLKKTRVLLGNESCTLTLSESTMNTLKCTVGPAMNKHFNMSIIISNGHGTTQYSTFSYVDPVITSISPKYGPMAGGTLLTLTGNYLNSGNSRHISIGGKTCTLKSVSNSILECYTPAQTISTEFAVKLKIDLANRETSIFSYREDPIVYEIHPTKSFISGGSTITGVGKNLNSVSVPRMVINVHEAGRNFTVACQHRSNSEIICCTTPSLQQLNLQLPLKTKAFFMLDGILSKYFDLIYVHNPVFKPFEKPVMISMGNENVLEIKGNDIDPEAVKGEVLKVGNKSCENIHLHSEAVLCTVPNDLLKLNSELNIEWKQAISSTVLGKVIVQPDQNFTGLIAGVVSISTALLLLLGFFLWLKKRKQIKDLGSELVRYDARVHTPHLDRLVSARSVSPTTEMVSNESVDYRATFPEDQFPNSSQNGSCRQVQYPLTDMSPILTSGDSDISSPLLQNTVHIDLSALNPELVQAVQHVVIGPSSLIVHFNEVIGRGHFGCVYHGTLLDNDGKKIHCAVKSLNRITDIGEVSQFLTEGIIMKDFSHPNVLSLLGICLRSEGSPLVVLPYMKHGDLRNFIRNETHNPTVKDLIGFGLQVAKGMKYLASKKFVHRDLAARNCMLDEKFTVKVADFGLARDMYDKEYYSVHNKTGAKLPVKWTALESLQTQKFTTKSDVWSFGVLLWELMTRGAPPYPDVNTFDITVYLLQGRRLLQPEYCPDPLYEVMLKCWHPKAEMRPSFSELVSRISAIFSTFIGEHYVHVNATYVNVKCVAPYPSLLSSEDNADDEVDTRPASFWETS

MDA-MB-231 [15] = assay: Antiinvasive activity against human MDA-MB-231 cells assessed as reduction in HGF-induced cell invasion incubated for 24 hrs by fluorescence based assay; type: functional; procedure, shortened: as §4
MDA-MB-231 [16] = assay: Reduction of c-MET expression level in human MDA-MB-231 cells at 15 to 30 uM incubated for 48 hrs by Western blot analysis; type: functional, cell-based; details: dose 15-30 µM
Procedure, shortened: (§6)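 MDA-MB-231 cells seeded at 1×10⁶ per 100 mm dish and left overnight. Cells were treated with compound or DMSO in serum-free medium containing HGF 50 ng/mL for 48 h. RIPA lysates (30 μg protein) were run on SDS-PAGE and transferred to PVDF. Membranes were blocked in 5% BSA/TBST and probed overnight at 4 °C with primary antibodies, then HRP secondary; chemiluminescent detection.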

[17] = target: T1, Hepatocyte growth factor receptor; assay: Inhibition of c-MET in human MDA-MB-231 cells assessed as reduction in c-MET phosphorylation level at 15 to 30 uM incubated for 48 hrs by Western blot analysis; type: cell-based; details: dose 15-30 µM; procedure, shortened: as §6
MDA-MB-231 [18] = assay: Antitumor activity against GFP-tagged human MDA-MB-231 cells xenografted in athymic nude-Foxn1nu/Fox1+ mouse assessed as the reduction in tumor growth at 10 mg/kg, ip dosed 3 times per week for 3 weeks treatment started 14 days of post inoculation; type: functional; details: MDA-MB-231, ip, 504 h, read-out: TGI
Procedure, shortened: (§7)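 Female athymic nude mice, 4–5 weeks old, received 1×10⁶ MDA-MB-231/GFP cells into the second mammary fat pad (orthotopic), n = 5/group. Dosing was 10 mg/kg i.p. 3×/week or DMSO/saline vehicle, starting on day 14 after inoculation. Tumor volume was taken as L/2 × W², with body weight and clinical signs monitored. Mice were killed on day 33 and tumors excised and weighed.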

[19] = Toxicity in athymic nude-Foxn1nu/Fox1+ mouse assessed as effect on body weight at 10 mg/kg, ip dosed 3 times per week for 3 weeks treatment started 14 days of post inoculation; type: organism-based; details: in vivo, 504 h; procedure, shortened: as §7
MDA-MB-231 [20] = assay: Antiinvasive activity against human MDA-MB-231 cells assessed as reduction in HGF-mediate cell invasion at 4 uM incubated for 24 hrs by fluorescence based assay relative to control; type: functional; set-up: scale not given: the % may be the effect or the level left; procedure, shortened: as §4
MDA-MB-231 [21] = assay: Antiinvasive activity against human MDA-MB-231 cells assessed as reduction in HGF-mediate cell invasion at 8 uM incubated for 24 hrs by fluorescence based assay relative to control; type: functional; set-up: scale not given: the % may be the effect or the level left; procedure, shortened: as §4
MDA-MB-231 [22] = assay: cells; details: Homo sapiens, MDA-MB-231, 24 h
Bel-7402 = assay: Cytotoxicity against human Bel-7402 cells assessed as reduction in cell viability incubated for 72 hrs by MTT assay; type: functional, cell-based; details: Bel-7402, 72 h
MOLT-4 = assay: Cytotoxicity against human MOLT-4 cells assessed as reduction in cell viability incubated for 72 hrs by MTT assay; type: functional, cell-based; details: MOLT-4, 72 h

Structure (SMILES) | IC50 (MCF7) [µM] | IC50 [1] [µM] | IC50 (BT-474) [µM] | IC50 (SK-BR-3) [µM] | IC50 (MDA-MB-231 [2]) [µM] | IC50 (MDA-MB-468) [µM] | viability at 72 h, 20 µM [3] [%] | inhibition [4] [%] | inhibition [5] [%] | Activity (MDA-MB-231 [6]) [%] | Activity (MDA-MB-231 [7]) [%] | IC50 (A549) [µM] | IC50 (HL-60) [µM] | other results
C=CC(C)(C)[C@@]12C[C@H]3C(=O)N/C(=C/c4c[nH]cn4)C(=O)N3[C@@H]1Nc1ccccc12 [ROQUEFORTINE C] | 21.7 | 24.4 | 29.6 | 23.4 | 23.5 | 28.6 | 98.4 | 39.7 | 59.7 | 47.6 | 79.3 | – | – | –
C=CC(C)(C)[C@@]12C=C(O)C(=O)N3/C(=C/c4cnc[nH]4)C(=O)N[C@]31N(OC)c1ccccc12 | 1.9 | 3.2 | 2.7 | 2.8 | 6.8 | 8.9 | 74.4 | 56.3 | 88 | – | – | 19.9 | 7.4 | IC50 (T47D): > 40 µM; viability at 72 h, 5 µM [8]: 100%; viability at 72 h, 10 µM [9]: 98.8%; viability at 72 h, 30 µM [10]: 48.9%; inhibition at 25 µM (MDA-MB-231 [11]): 2.5%; inhibition at 50 µM (MDA-MB-231 [12]): 9.4%; IC50 [13]: 4.2 µM; inhibition [13]: Dose-dependent effect; IC50 [14]: 2.1 µM; Activity (MDA-MB-231 [15]): Dose-dependent effect; inhibition (MDA-MB-231 [16]): inactive; inhibition [17]: Active; inhibition in vivo at 10 mg/kg (MDA-MB-231 [18]): 65%; Activity [19]: Non-Toxic; Activity (MDA-MB-231 [20]): 30.7%; Activity (MDA-MB-231 [21]): 57.5%; IC50 (MDA-MB-231 [22]): 1.8 µM
O=C1N[C@@H](Cc2c[nH]c3ccccc23)C(=O)N/C1=C/c1cnc[nH]1 | 40 | 23.8 | 40 | 40 | 31.8 | 40 | – | 0 | 10.2 | 46.1 | 83 | – | – | –
C=CC(C)(C)[C@@]12C=C(O)C(=O)N3/C(=C/c4cn([C@H]5C[C@@]6(O)O[C@@H]7C[C@@]6(C)[C@]6(C[C@]8(C)CCC(C)(C)[C@@H]8[C@@H]76)[C@@H]5C)cn4)C(=O)N[C@]31N(OC)c1ccccc12 | – | – | – | – | – | – | – | – | – | – | – | 1.8 | 1.8 | IC50 (Bel-7402): 1.8 µM; IC50 (MOLT-4): 1.8 µM

— ChEMBL document CHEMBL4715690 (Bioorg Med Chem, 2016)
